# Square brackets hold non-standard residues; d marks the D form. Peptide text beside a SMILES is read from it. ξ: configuration not given here. ξTle = CC(C)(C)C(N)C(=O)O
# Experiments:
# [1] = target: T1, Dipeptidyl peptidase 4 (Homo sapiens, UniProt P27487); assay: Stability of the compound assessed as recombinant human DPP4-mediated compound degradation at 0.1 mM measured after 24 hrs by reverse-phase HPLC/MS analysis; assay type: ADME; conditions: 100 µM
# Procedure, shortened: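 GLP-1 peptides (0.1 mM) incubated at 37 °C with recombinant human DPP IV in 50 mM HEPES, 0.14 M NaCl, pH 8.0, up to 24 h; acid-quenched samples analysed by RP-HPLC-MS for intact peptide.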
# [2] = target: Alpha-lytic protease (Lysobacter enzymogenes, UniProt P00778); assay: Stability of the compound assessed as Lysobacter enzymogenes alpha-LP-mediated compound degradation at 0.1 mM after 5 hrs by reverse-phase HPLC/MS analysis; assay type: ADME; conditions: 100 µM
# Sequence of Alpha-lytic protease (P00778 whole entry): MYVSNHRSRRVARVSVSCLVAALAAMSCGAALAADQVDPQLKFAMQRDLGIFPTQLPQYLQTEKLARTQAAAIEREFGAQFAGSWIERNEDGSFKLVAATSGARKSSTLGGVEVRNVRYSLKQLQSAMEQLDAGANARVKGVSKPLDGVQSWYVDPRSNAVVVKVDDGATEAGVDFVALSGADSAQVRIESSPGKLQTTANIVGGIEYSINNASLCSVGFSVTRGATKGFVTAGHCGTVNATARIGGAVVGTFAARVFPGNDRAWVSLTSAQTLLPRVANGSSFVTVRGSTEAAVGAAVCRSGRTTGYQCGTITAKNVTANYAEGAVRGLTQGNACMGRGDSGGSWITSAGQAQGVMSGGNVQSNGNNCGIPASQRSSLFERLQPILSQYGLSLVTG
# [3] = target: DPP4 (dipeptidyl peptidase 4) (Sus scrofa, UniProt P22411); assay: Stability of the compound assessed as porcine DPP4-mediated compound degradation measured intact level at 0.1 mM measured at 30 mins by reverse-phase HPLC/MS analysis; assay type: ADME; conditions: pig, read-out: Stability
# Sequence of DPP4 (dipeptidyl peptidase 4) (P22411 whole entry): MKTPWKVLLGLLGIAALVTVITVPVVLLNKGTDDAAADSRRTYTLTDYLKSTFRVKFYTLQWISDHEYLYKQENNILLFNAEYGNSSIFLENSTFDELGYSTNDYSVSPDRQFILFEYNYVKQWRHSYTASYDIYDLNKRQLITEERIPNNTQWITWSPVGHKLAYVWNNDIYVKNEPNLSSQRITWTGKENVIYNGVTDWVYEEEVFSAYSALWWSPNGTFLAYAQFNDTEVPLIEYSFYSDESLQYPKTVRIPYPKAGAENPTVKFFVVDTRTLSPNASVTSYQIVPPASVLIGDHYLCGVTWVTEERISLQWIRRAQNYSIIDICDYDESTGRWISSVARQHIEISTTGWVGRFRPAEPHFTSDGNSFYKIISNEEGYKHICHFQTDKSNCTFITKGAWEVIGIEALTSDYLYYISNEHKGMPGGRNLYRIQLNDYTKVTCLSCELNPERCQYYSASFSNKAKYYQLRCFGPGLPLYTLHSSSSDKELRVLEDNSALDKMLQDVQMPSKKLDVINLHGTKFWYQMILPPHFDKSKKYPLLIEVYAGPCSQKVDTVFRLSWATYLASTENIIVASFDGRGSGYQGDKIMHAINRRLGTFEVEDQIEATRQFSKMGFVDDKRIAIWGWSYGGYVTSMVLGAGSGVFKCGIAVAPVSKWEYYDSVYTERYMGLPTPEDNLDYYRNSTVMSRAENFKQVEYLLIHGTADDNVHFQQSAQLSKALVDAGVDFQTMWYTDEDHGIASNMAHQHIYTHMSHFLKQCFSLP
# Procedure, shortened: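 Synthetic hexapeptides (0.1 mM) incubated at 37 °C with 10 mU/mL DPP IV purified from porcine kidney in 50 mM HEPES, 0.14 M NaCl, pH 8.0; intact peptide by HPLC-MS, expressed as percent of time-zero value.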
# [4] = target: T1, Dipeptidyl peptidase 4; assay: Competitive inhibition of human recombinant DPP4 using AP-pNA as substrate preincubated for 30 mins followed by substrate addition measured after 30 mins by spectrophotometric analysis
# [5] = target: Trypsin (Sus scrofa, UniProt P00761); assay: Stability of the compound assessed as porcine pancreatic trypsin-mediated compound degradation at 0.1 mM after 8 hrs by reverse-phase HPLC/MS analysis; assay type: ADME; conditions: pig, isolated protein, 100 µM
# Sequence of Trypsin (P00761 whole entry): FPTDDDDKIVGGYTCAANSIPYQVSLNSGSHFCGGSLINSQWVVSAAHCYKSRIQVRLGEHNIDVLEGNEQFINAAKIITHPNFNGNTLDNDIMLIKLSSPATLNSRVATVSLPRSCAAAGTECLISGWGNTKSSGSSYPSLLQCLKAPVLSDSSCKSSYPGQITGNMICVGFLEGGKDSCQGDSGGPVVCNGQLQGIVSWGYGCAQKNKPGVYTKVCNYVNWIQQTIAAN
# T1 sequence (P27487 whole entry): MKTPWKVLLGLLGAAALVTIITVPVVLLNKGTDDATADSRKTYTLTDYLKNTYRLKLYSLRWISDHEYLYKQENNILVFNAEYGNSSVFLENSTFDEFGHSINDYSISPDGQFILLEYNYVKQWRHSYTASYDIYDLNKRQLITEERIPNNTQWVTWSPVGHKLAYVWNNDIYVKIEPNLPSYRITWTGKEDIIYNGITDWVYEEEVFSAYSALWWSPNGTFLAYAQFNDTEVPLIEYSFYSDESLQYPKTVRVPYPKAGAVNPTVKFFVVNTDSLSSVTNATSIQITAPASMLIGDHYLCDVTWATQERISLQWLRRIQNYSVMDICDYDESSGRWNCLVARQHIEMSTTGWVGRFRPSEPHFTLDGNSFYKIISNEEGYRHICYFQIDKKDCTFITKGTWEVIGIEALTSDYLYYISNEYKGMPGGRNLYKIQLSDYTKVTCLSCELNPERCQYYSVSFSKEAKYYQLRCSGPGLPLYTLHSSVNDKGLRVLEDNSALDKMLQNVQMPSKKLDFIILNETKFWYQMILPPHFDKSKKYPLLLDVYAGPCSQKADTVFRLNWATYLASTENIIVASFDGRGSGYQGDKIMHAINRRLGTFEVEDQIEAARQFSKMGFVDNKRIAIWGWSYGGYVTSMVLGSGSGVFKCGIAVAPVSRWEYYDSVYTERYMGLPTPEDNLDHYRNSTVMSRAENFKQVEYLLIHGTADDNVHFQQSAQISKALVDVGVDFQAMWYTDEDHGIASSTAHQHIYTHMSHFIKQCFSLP
structure (smiles),measurement,setting,value
CC[C@H](C)[C@H](NC(=O)[C@H](Cc1ccccc1)NC(=O)[C@H](CCC(=O)O)NC(=O)[C@H](CCCCN)NC(=O)[C@H](C)NC(=O)[C@H](C)NC(=O)[C@H](CCC(N)=O)NC(=O)CNC(=O)[C@H](CCC(=O)O)NC(=O)[C@H](CC(C)C)NC(=O)[C@H](Cc1ccc(O)cc1)NC(=O)[C@H](CO)NC(=O)[C@H](CO)NC(=O)[C@@H](NC(=O)[C@H](CC(=O)O)NC(=O)[C@H](CO)NC(=O)[C@@H](NC(=O)[C@H](Cc1ccccc1)NC(=O)[C@@H](NC(=O)CNC(=O)C(NC(=O)[C@H](C)NC(=O)[C@@H](N)Cc1cnc[nH]1)C(C)(C)C)[C@@H](C)O)[C@@H](C)O)C(C)C)C(=O)N[C@@H](C)C(=O)N[C@@H](Cc1c[nH]c2ccccc12)C(=O)N[C@@H](CC(C)C)C(=O)N[C@H](C(=O)N[C@@H](CCCCN)C(=O)NCC(=O)N[C@@H](CCCN=C(N)N)C(N)=O)C(C)C (stereo partly specified),Stability,[1],Stable
CC(C)C[C@H](NC(=O)[C@@H](N)CC(C)C)C(=O)N1CCC[C@H]1C(=O)N[C@@H](CCCNC(=N)N)C(=O)N[C@H](C(=O)N[C@@H](C)C(=O)NC(C(=O)NCC(=O)N[C@@H](CO)C(=O)N[C@@H](CO)C(=O)N[C@@H](Cc1ccccc1)C(=O)N[C@H](C(=O)N[C@H](C(=O)N[C@H](C(=O)O)C(C)C)[C@@H](C)O)C(C)C)C(C)(C)C)C(C)C (stereo partly specified) (H-LLPRVA[ξTle]GSSFVTV-OH),Stability,[2],Stable
CC(C)C[C@H](NC(=O)[C@@H]1CCCN1C(=O)[C@H](C)N)C(=O)N[C@@H](CO)C(=O)N[C@@H](Cc1c[nH]c2ccccc12)C(=O)N[C@@H](CO)C(=O)O (H-APLSWS-OH),"remaining at 0.5 h, 100 µM",[3],< 70%
CC(C)[C@H](N)C(=O)N1CCC[C@H]1C(=O)NC(C(=O)N1CCC[C@H]1C(=O)N[C@@H](CCCNC(=N)N)C(N)=O)C(C)(C)C (stereo partly specified) (H-VP[ξTle]PR-NH2),Stability,[1],Stable
same,Ki,[4],4.5 µM
CC(C)C[C@H](NC(=O)[C@@H](N)CC(C)C)C(=O)N1CCC[C@H]1C(=O)N[C@@H](CCCNC(=N)N)C(=O)NC(C(=O)N[C@@H](C)C(=O)N[C@@H](CC(N)=O)C(=O)NCC(=O)N[C@@H](CO)C(=O)N[C@@H](CO)C(=O)N[C@@H](Cc1ccccc1)C(=O)N[C@H](C(=O)N[C@H](C(=O)N[C@H](C(=O)O)C(C)C)[C@@H](C)O)C(C)C)C(C)(C)C (stereo partly specified) (H-LLPR[ξTle]ANGSSFVTV-OH),Stability,[5],Stable
